Results on one compound are retold here after ChEMBL document CHEMBL1123133, “1H-2-Benzopyran-1-one derivatives, microbial products with pharmacological activity. Conversion into orally active derivatives with antiinflammatory and antiulcer activities” (J Med Chem, 1985).

In series [1] the test system is Rattus norvegicus. Kind of series: Concentration 6f detected in blood of rat 1 hr after an oral dose of 200 mg/kg; ND is Not Detected. The class given is ADME, organism-based. On the set-up: dose 200 mg/kg, route oral. As to conditions: in vivo. The gist of the method: (§1)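 Male Wistar rats (120–160 g), 5–7 per group, fasted 24 h, given 200 mg/kg orally as aqueous HCl salt formulation (drug/glycerin/HCO-60 1/12/0.05 by weight). Jugular blood taken under ether at 1 or 3 h into citric acid; plasma deproteinized with ethanol (acetone for 5d) and analysed by C18 HPLC at 254 nm. Values recovery-corrected, mean of 6–7 rats.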

Series [2] concerns Rattus norvegicus. Kind of series: Concentration 6f detected in blood of rat 3 hr after an oral dose of 200 mg/kg; ND is Not Detected. Type of series: ADME, organism-based. More on the design: dose 200 mg/kg, route oral. As to conditions: in vivo. The gist of the method:
as §1

In series [3] the test system is Rattus norvegicus. Description: Concentration 1 detected in blood of rat 1 hr after an oral dose of 200 mg/kg; ND is Not Detected. The class given is ADME, organism-based. On the set-up: dose 200 mg/kg, route oral. The conditions noted are these: in vivo. In outline:
as §1

Series [4] deals with Rattus norvegicus. Description: Concentration 1 detected in blood of rat 3 hr after an oral dose of 200 mg/kg; ND is Not Detected. The class given is ADME, organism-based. More on the design: dose 200 mg/kg, route oral. As to conditions: in vivo. The gist of the method: as §1
The subject of series [5] is Rattus norvegicus. Kind of series: Concentration 5f detected in blood of rat 1 hr after an oral dose of 200 mg/kg of the compound; ND is Not Detected. More on the design: dose 200 mg/kg, route oral. Type of series: ADME, organism-based. As to conditions: in vivo. In outline:
as §1

In series [6] the test system is Rattus norvegicus. Kind of series: Concentration 5f detected in blood of rat 3 hr after an oral dose of 200 mg/kg; ND is Not Detected. Type of series: ADME, organism-based. The conditions noted are these: in vivo. More on the design: dose 200 mg/kg, route oral. In outline:
as §1

A short description of series [7]: Solubility in water, tested as a HCl salt. Type of series: physicochemical. The conditions noted are these: read-out: S. The gist of the method:
(§2)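 HCl salts suspended in excess in water or 10 mM phosphate buffer pH 7.5, sonicated 10 min at 20 °C to saturation, centrifuged; supernatant quantified by HPLC.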

Series [8] is described as follows: Lipid solubility measured as chloroform-water partition coefficient. The class given is physicochemical. The gist of the method:
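Partition between chloroform and 10 mM phosphate buffer pH 7.5 (1:1 volume); drug at 1 mg/mL initially in aqueous phase, shaken 20 min at 20 °C, centrifuged, both phases quantified by HPLC. HCl salts used.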

Series [9] deals with Rattus norvegicus. Kind of series: % recovery of the compound, compound 1 and compound 6a from whole blood of 7 wistar rats after an oral dose of the compound. As to conditions: in vivo. Type of series: ADME, organism-based.
The test system of series [10] is Rattus norvegicus. Description: Gastroprotective activity as % protection against stress ulcers in 5 rats after an intraperitoneal dose of 25 mg/kg. The class given is functional. In outline:
(§3)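 Stress ulcer by restraint and water immersion: male Wistar rats (160–180 g), fasted 24 h, given test compound po or ip as HCl salt in aqueous glycerin/HCO-60 formulation (1/12/0.05 by weight). Vehicle-only controls. After 1 h, restrained in net cage and immersed in 21 °C water for 6 h. Percent ulcer inhibition calculated; five rats per dose.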

Series [11] concerns Rattus norvegicus. Description: Gastroprotective activity as % protection against stress ulcers in 5 rats after an intraperitoneal dose of 50 mg/kg. The class given is functional. In outline: as §3
Series [12] has as its system Rattus norvegicus. Kind of series: Gastroprotective activity as % protection against stress ulcers in 5 rats after an oral dose of 100 mg/kg. The class given is functional. The gist of the method:
as §3

Series [13] relates to Rattus norvegicus. Kind of series: Gastroprotective activity as % protection against stress ulcers in 5 rats after an oral dose of 25 mg/kg. The class given is functional. The gist of the method: as §3
For series [14], the system named is Rattus norvegicus. Description: Gastroprotective activity as % protection against stress ulcers in 5 rats after an oral dose of 50 mg/kg. The class given is functional. The gist of the method: as §3
Series [15] in a line: Solubility in phosphate buffer, tested as a HCl salt. The class given is physicochemical. The gist of the method:
as §2

As to `CCCCCCNC1CC(=O)OC1C(O)C(=O)NC(CC(C)C)C1Cc2cccc(O)c2C(=O)O1` (stereo not given), the Concentration result in the series on Rattus norvegicus [1], in the series on Rattus norvegicus [2], in the series with Rattus norvegicus [3], with Rattus norvegicus [4], with Rattus norvegicus [5] and with Rattus norvegicus [6] was “Not detected” in each case. Also, the results for the solubility in series [7] and in series [15] were 1600 µg/mL and 5 µg/mL, respectively. Further, in series [8], the P came to 3000. This compound gave a Recovery in the series on Rattus norvegicus [9] of 80%. For the same compound, the Protection is on record as 17% in the series with Rattus norvegicus [10]; 11% with Rattus norvegicus [11]; 44% with Rattus norvegicus [12]; 11% with Rattus norvegicus [13]; 44% in the series on Rattus norvegicus [14].
